Compounds with a hit are over-represented: about 2.9% of the library has one in this group of screens.
5HT1E ag – 5-HT1E (human) receptor agonism | P28566 | CHO 5-HT1E Ga15 NFAT-bla reporter, FRET; 0% DMSO wells, 100% control agonist wells | activation, % at 6 µM | 65,000 compounds, 0.69% hits | AID 574;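 active = activation above a set limit, the screen-wide mean activation plus 3 SD, cut at about 8.5% in these data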
5-HT1A blocker – 5-HT1a (human) receptor antagonism; P08908; CHO 5-HT1a Ga15 NFAT-bla reporter, antagonist mode; inhibition, % at 10 µM; 62,000 compounds, 0.68% hits;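 active = inhibition above the mean of all tested compounds plus 3 SD, cut at about 43% in these data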;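 also: receptor stimulated by 5-CT agonist at 100 nM near EC80; beta-lactamase reporter measured by ratiometric fluorescence of a cleavable substrate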
5HT1E antag – antagonists of human 5-HT1E serotonin receptor | P28566 | CHO 5-HT1E Ga15 NFAT-bla reporter, FRET, antagonist | inhibition, % at 6 µM | 65,000 compounds, 0.99% hits | AID 571;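 active = inhibition above a set limit, the mean inhibition across every tested compound plus 3 SD, cut at about 29% in these data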;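 also: signal is the 460 over 535 nm emission ratio of beta-lactamase substrate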
S1P1 ag-PAM – agonists and agonism potentiators of human S1P1 receptor; P21453; S1P1 CRE-bla cells, forskolin, beta-lactamase FRET, potentiator mode; S1P1 agonist co-added at EC20, 2 nM; 100% = saturating reference agonist, 0% = basal; activation, % at 9.5 µM; 56,000 compounds, 0.57% hits; AID 449;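 active = activation above a cutoff set at the mean activation of all tested compounds plus 3 SD, cut at about 54% in these data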;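 also: forskolin at 4 µM as EC80 and the EC20 agonist is SEW2871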
Target sequence (P21453 whole entry, looked up): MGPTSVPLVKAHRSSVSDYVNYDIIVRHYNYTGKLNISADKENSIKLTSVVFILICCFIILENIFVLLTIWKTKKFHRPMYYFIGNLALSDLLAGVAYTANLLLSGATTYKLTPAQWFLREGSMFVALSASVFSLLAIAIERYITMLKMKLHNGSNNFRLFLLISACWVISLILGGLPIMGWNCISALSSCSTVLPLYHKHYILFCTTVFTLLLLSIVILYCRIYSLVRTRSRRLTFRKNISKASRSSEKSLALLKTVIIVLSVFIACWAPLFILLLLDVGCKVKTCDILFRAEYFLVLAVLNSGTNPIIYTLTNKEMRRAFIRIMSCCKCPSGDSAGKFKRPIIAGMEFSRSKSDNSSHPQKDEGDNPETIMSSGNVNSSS
S1P3 ag – agonists of human S1P3 receptor | Q99500 | S1P3 NFAT-BLA reporter cells, agonism, FRET ratio; relative to 1 µM S1P, basal subtracted | activation, % at 4.5 µM | 60,000 compounds, 0.1% hits;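 active = activation above the screen-wide mean plus 3 SD, cut at about 4.5% in these data, passing the limit was not always enough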
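Benchmarks: high control 1 µM S1P / System: stable CHO line with human S1P3, Gα16, NFAT-BLA reporter / Dosing: single compound concentration, 4.5 µM final / Timing: 4 h compound at 37 °C, 2 h substrate at RT / Measured by: FRET β-lactamase substrate fluorescence, excitation 405 nm, 460/535 nm emission ratio, background-subtracted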
5HT1a ag – activates the human 5-HT1a serotonin receptor; CHO 5-HT1a Ga15 NFAT-bla reporter, FRET ratio; 0% basal, 100% maximal reference agonist; activation, % at 10 µM; P08908; 65,000 compounds, 0.56% hits;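 active = activation above the screen-wide mean activation plus 3 SD, cut at about 19% in these data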
Hits are given with their value; n = inactive; x = not tested or not shown.

SMILES | 5HT1E ag | 5-HT1A blocker | 5HT1E antag | S1P1 ag-PAM | S1P3 ag | 5HT1a ag
C=CCc1ccccc1OCC(O)CN1CCN(c2ccccc2OC)CC1 (stereo not drawn) | n | 91.3 | n | x | x | n
COc1ccccc1NCCC(=O)OCC(=O)Nc1ccc(Cl)cn1 | n | n | n | n | n | n
COc1ccc(OC)c(C2=Nn3c(nnc3-c3cccc(OC(C)C)c3)SC2)c1 | n | n | 37.9 | n | n | n
CCC(C)NC(=O)N[C@@H](Cc1ccccc1)C(=O)O (stereo partly drawn) | n | n | n | n | n | 60.6
Cn1c(C(=O)NCCCN2CCN(c3ccc(F)cc3)CC2)cc2c(=O)n(C)c3ccccc3c21 | n | 65.4 | n | n | n | n
C=CCOc1cccc(C2C(C(=O)c3ccco3)=C(O)C(=O)N2CCN(CC)CC)c1 (stereo not drawn) | n | n | n | n | n | 20.4
CCOc1ccc(C2c3c(oc4ccccc4c3=O)C(=O)N2c2ccccn2)cc1OC (stereo not drawn) | n | n | n | n | n | n
Cc1cc(C(=O)CSc2nnc(-c3ccncc3)n2-c2ccccc2)c(C)n1C | n | n | n | 97 | n | n
O=C1c2[nH]nc(-c3ccccc3O)c2C(c2ccc(F)cc2)N1Cc1ccco1 (stereo not drawn) | n | 53.0 | n | n | n | n
Cc1cc(C2C(=O)CC(=O)CC2c2ccccc2)on1 (stereo not drawn) | 12.2 | n | n | n | n | n
OC(COc1ccccc1Cl)CN1CCN(CC(O)COc2ccccc2Cl)CC1 (stereo not drawn) | n | 58.2 | n | n | n | n
COc1cc(C(=O)N2CCN(c3cc(Cl)ccc3Cl)CC2)cc(OC)c1OC | n | n | 64 | n | n | n
CCOC(=O)C1=C(C)NC(=O)NC1c1ccc2c(c1)OCO2 (stereo not drawn) | n | x | n | n | n | n
COC(=O)c1cc(CC(=O)c2ccc(O)cc2O)c(C)o1 | n | n | n | n | n | 284.3
COc1cccc(N2CCN(C3OC(=O)c4ccccc43)CC2)c1 (stereo not drawn) | 23.3 | n | n | n | n | n
CCOC(=O)Nc1ccc2c(c1)ncn2C1CCCCC1 | 39.1 | n | n | n | n | n
CCOC(=O)c1cc2sccc2n1CC(=O)N1CCc2ccccc21 | n | n | 44 | x | x | n
Cc1nc2c(sc3nc4c(cc32)COC(C)(C)C4)c(=O)n1CC(=O)NCc1ccco1 | n | n | 31 | x | x | n
CC1(C)Cc2c(C#N)c(NCc3ccco3)nc(-c3ccco3)c2CO1 | 11 | x | n | n | n | 54
CCCCNC(=O)C(C#N)c1nc2ccccc2nc1N1CCN(c2ccccc2F)CC1 (stereo not drawn) | n | x | n | n | n | n
Cc1sc2nc(C3CC3)nc(N3CCN(S(=O)(=O)c4ccc(F)cc4)CC3)c2c1C | n | n | n | n | n | n
COc1ccccc1N1CCN(Cc2cc(Br)c(O)c3ncccc23)CC1 | 13.8 | 64.7 | 38.0 | n | n | n
COc1cc(C(=O)OCn2nnc3ccccc3c2=O)cc(OC)c1OC | n | n | n | x | x | n
CCOC(=O)c1cc2sccc2n1CC(=O)c1ccc2c(c1)OCCO2 | 21.6 | n | n | n | n | n
CC(=O)N1C(C(=O)O)CSC1c1ccc(C)cc1 (stereo not drawn) | n | n | n | n | n | n
SMILES | 5HT1E ag | 5-HT1A blocker | 5HT1E antag | S1P1 ag-PAM | S1P3 ag | 5HT1a ag
c1cc2c(cc1C1=Nn3c(nnc3C3CCCCC3)SC1)OCO2 | n | x | 31.5 | n | n | n
CN1CCN(S(=O)(=O)c2ccc(NC(=O)c3cccs3)cc2)CC1 | n | n | n | n | n | n
CCC(C)c1ccc2oc(-c3ccc(NC(=O)c4ncn[nH]4)cc3)nc2c1 (stereo not drawn) | n | n | n | 97.6 | 15.8 | n
Cc1cc(C)cc(NC(=O)CCN2CC(C)OC(C)C2)c1 (stereo not drawn) | n | n | n | n | n | n
CC(C)OC(=O)CCC1(C(=O)O)CCC(=O)NC1 (stereo not drawn) | n | n | n | n | n | n
N#CC1=C(N)N(c2ccccc2)C(c2ccco2)C1(C#N)C#N (stereo not drawn) | n | n | n | n | n | 42
CN1CCN(/C=N/c2c(C#N)cnn2Cc2ccccc2)CC1 | n | n | n | n | n | n
Cn1c(=O)oc2cc(S(=O)(=O)NCCC(=O)NC3CCCC3)ccc21 | n | n | n | n | n | n
CN(c1ccccc1)c1nc(N2CCCC2)nc(-n2ccnc2)n1 | n | 53 | n | n | n | n
CCN(C1CCCCC1)S(=O)(=O)c1ccc(S(=O)(=O)NCc2ccncc2)cc1 | n | n | n | 88 | n | n
CC(C)Cc1nc2oc3c(NCc4cccnc4)ncnc3c2c2c1CCC2 | n | n | 35 | n | n | n
CC(=O)c1cccc(NC(=O)COc2ccc(S(=O)(=O)N3CCCCC3)cc2)c1 | n | n | n | n | n | n
CS(=O)(=O)N(CC(=O)N1CCCCCC1)c1ccc2c(c1)OCCO2 | n | n | n | n | n | n
Nc1c(C(=O)NCCN2CCOCC2)c2nc3ccccc3nc2n1CCc1ccccc1 | n | n | n | n | 7.9 | 24.2
CSc1nnc2c(n1)OC(C1CC=C(C)CC1)Nc1ccccc1-2 (stereo not drawn) | n | n | n | n | n | n
Cc1cc(-c2ccccc2)n(-c2ccc(C(=O)N3CCN(c4ncccn4)CC3)cc2)n1 | n | n | n | n | n | n
c1ccc(-c2cc3c(ccc4nonc43)nn2)cc1 | n | n | n | n | n | n
Cc1cccc(N2CCN(C(=O)c3ccncc3)CC2)c1C | 19 | n | n | x | n | n
CCC(c1nnnn1Cc1ccc2c(c1)OCO2)N1CCN(c2ccccc2)CC1 (stereo not drawn) | n | n | n | n | n | n
CCOC(=O)C1CCN(C(c2cccnc2)c2c(NC(=O)c3ccco3)sc(C)c2C)CC1 (stereo not drawn) | 52 | n | n | n | n | n
Cc1ccc(NC(=O)CCNS(=O)(=O)c2ccc3c(c2)oc(=O)n3C)cc1 | 32 | n | n | n | n | n
CNc1nc(C)c(C#N)c(-c2ccccc2)c1C(C)=O | 18.3 | n | n | n | n | n
CCN(CC)c1ccc(C2Nc3cccc4cccc(c34)N2)c(O)c1 | n | x | 32.3 | n | n | n
O=C(Cc1cccs1)N(Cc1ccco1)C1(C(=O)NC2CCCC2)CCCCC1 | n | 62.7 | n | x | x | n
c1cc(Nc2ncnc3sccc23)cc(-c2nnc3n2CCCCC3)c1 | n | n | 29.8 | n | n | n
O=S(=O)(Nc1cccc2cccnc12)c1ccc(S(=O)(=O)N2CCCC2)cc1 | n | n | 31.5 | n | n | n
c1ccc(-c2nc3nonc3nc2-c2ccccc2)cc1 | n | n | n | n | 6.1 | n
Cc1ccc(-c2nc(CS(=O)CC(=O)NC3CCC(C)CC3)c(C)o2)cc1 (stereo not drawn) | n | n | n | n | n | n
